Test results taken from ChEMBL document CHEMBL1131270, “Fluorescent probes for adenosine receptors: synthesis and biology of N6-dansylaminoalkyl-substituted NECA derivatives” (Bioorg Med Chem Lett, 1998).

How the values were obtained:
Adenosine receptor A1 = biological target: T1, Adenosine receptor A1 (Rattus norvegicus, UniProt P25099); assay: Binding affinity for adenosine A1 receptor of rat cerebral cortex membrane using [3H]CHA; type: tissue-based
T1 sequence (P25099 whole entry): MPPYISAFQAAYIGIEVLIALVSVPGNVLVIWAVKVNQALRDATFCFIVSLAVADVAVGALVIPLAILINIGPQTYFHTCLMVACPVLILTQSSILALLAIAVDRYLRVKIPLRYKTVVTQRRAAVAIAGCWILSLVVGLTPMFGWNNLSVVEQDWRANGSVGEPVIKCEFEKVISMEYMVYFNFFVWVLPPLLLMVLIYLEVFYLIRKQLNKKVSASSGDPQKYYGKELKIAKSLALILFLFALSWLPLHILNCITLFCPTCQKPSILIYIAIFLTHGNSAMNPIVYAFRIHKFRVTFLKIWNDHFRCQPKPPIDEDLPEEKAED
Summary of the method: (§1)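 Competition binding on rat membrane preparations: cerebral cortex for A1 with [3H]-CHA, striatum for A2 with [3H]-CGS 21680. Membrane preparation and assay followed an earlier published method. IC50 values were converted to Ki with the Cheng–Prusoff equation and reported as mean ± S.E. of three experiments.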

Adenosine A2 receptor = Adenosine A2 receptor (Rattus norvegicus, UniProt P29276+P30543); assay: Binding affinity for adenosine A2 receptor of rat striatal membrane using [3H]CGS-21680; summary of the method: as §1
Adenosine receptor A3 = biological target: T2, Adenosine receptor A3 (Rattus norvegicus, UniProt P28647); assay: Binding affinity for adenosine A3 receptor of rat testis membrane using [3H](R)-PIA
T2 sequence (P28647 whole entry): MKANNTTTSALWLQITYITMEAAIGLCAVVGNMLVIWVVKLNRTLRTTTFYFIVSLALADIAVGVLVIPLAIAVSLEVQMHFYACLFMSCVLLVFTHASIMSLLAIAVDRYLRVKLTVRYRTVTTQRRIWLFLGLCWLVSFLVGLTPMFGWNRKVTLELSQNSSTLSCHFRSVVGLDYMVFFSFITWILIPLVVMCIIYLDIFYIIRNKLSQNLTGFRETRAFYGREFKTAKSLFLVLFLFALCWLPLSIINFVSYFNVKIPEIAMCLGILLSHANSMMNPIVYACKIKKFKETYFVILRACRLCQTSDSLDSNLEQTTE
Summary of the method: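 Rat testis membranes were labelled with [3H]-(R)-PIA for A3 binding, with 150 nM DPCPX present to block A1 receptors. Membrane preparation and assay followed an earlier published method. IC50 values were converted to Ki by Cheng–Prusoff and reported as mean ± S.E. of three experiments.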

| Compound | Ki (Adenosine receptor A1) | Ki (Adenosine A2 receptor) | Ki (Adenosine receptor A3) |
| --- | --- | --- | --- |
| CCNC(=O)[C@H]1OC(n2cnc3c(NCCCCCCCCCCNS(=O)(=O)c4cccc5c(N(C)C)cccc45)ncnc32)[C@H](O)[C@@H]1O (stereo partly drawn) | 234 nM | > 10000 nM | 1100 nM |
| CCNC(=O)[C@H]1OC(n2cnc3c(NCCCCNS(=O)(=O)c4cccc5c(N(C)C)cccc45)ncnc32)[C@H](O)[C@@H]1O (stereo partly drawn) | 70 nM | 9500 nM | 2000 nM |
| CCNC(=O)[C@H]1OC(n2cnc3c(NCCCNS(=O)(=O)c4cccc5c(N(C)C)cccc45)ncnc32)[C@H](O)[C@@H]1O (stereo partly drawn) | 42 nM | 4300 nM | 1800 nM |
| CCNC(=O)[C@H]1OC(n2cnc3c(NCCCCCCCCCCCCNS(=O)(=O)c4cccc5c(N(C)C)cccc45)ncnc32)[C@H](O)[C@@H]1O (stereo partly drawn) | 3400 nM | > 10000 nM | 2500 nM |

Results, then the molecule that gave them:

| Ki (Adenosine receptor A1) | Ki (Adenosine A2 receptor) | Ki (Adenosine receptor A3) | Compound |
| --- | --- | --- | --- |
| 27 nM | 4300 nM | 3600 nM | CCNC(=O)[C@H]1OC(n2cnc3c(NCCCCCCNS(=O)(=O)c4cccc5c(N(C)C)cccc45)ncnc32)[C@H](O)[C@@H]1O (stereo partly drawn) |
| 111 nM | > 10000 nM | 252 nM | CCNC(=O)[C@H]1OC(n2cnc3c(NCCCCCCCCNS(=O)(=O)c4cccc5c(N(C)C)cccc45)ncnc32)[C@H](O)[C@@H]1O (stereo partly drawn) |
